Source: PubChem
ABCB1 block = blocks JC-1 efflux by human ABCB1 transporter | inhibition, % at 6.6 µM | CCRF-Adr cells, flow cytometry | actives 0.067% (n = 190,000); in the data active = inhibition above about 40%;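 also: 0% = vehicle and 100% = reference inhibitor; higher value means more JC-1 retained so stronger ABCB1 efflux block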
MEKK2wt PB1 HTS = raises or lowers MEK5 binding to wildtype human MEKK2 PB1 domain | actives 1.1% (n = 290,000) | binding response (% of control), % at 10 µM | bead flow cytometry, Alexa488-MEK5 binding to MEKK2 WT; actives lie on both sides | AID 1531 | Q9Y2U5; in the data active = binding response below about 67% or above about 130%
ABCG2 inh = inhibitors of human ABCG2 transporter, ABCB1 counter-screen; actives 0.1% (n = 190,000); inhibition, % at 6.6 µM; Q9UNQ0; IgMXP3 cells, JC-1 efflux, flow cytometry;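 active = inhibition above 80%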;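 also: 0% = DMSO and 100% = nicardipine control wells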
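Test system: IgMXP3 (ABCG2) plus far-red-tagged CCRF-Adr (ABCB1) cells / Amount: 3 million cells/mL in well / Reagent: JC-1 transporter substrate / Timing: 10 min compound exposure, 25 °C / Signal: flow cytometry, 530 nm JC-1 signal / Read-out: percent efflux inhibition, scaled nicardipine 100% to DMSO 0% / Benchmarks: nicardipine as high control, DMSO as low control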
MEKK2 mut-MEK5 = signal of MEK5 binding to mutant human MEKK2 PB1 domain | bead flow cytometry, Alexa488-MEK5 binding to MEKK2 mutant | percent response, % at 10 µM | actives 0.35% (n = 290,000); in the data active = percent response above about 24%, passing the limit was not always enough
MEKK3 PB1 HTS = modulators (inhibitors or enhancers) of MEK5 binding to human MEKK3 PB1 domain. Q99759. bead-based flow cytometry, Alexa488-MEK5 binding to MEKK3; actives lie on both sides; 0 = blocked by unlabeled MEK5, 100 = vehicle. AID 1529. binding response (% of control), % at 10 µM. actives 1.4% (n = 290,000);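 active = binding response more than 3 SD above or below the average of its plate-row segment, actives on both sides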;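 also: Alexa488 bead fluorescence after subtracting the streptavidin-only scavenger bead signal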
Target sequence (Q99759 whole entry, looked up, the tested form may be a part): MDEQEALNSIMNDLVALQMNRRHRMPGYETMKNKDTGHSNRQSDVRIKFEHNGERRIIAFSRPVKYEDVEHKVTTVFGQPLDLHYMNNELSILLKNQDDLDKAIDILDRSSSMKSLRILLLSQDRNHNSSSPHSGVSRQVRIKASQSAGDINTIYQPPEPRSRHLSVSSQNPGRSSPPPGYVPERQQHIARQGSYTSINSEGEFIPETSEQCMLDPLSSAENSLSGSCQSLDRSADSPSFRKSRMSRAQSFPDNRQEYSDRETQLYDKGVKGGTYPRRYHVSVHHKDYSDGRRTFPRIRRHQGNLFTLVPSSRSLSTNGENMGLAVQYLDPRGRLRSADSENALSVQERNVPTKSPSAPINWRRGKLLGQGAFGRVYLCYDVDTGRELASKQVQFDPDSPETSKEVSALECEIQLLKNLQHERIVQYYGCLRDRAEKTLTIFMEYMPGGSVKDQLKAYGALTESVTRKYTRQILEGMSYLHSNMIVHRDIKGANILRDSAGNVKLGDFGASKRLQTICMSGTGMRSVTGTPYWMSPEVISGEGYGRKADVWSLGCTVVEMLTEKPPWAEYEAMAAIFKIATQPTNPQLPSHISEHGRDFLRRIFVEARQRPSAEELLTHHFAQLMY
ABCB1 confirm = confirmation of human ABCB1 transporter inhibitors, ABCG2 counter-screen; actives 7% (n = 270); shares compounds with ABCG2 inh; CCRF-Adr cells, JC-1 efflux, flow cytometry; inhibition, % at 6.6 µM;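 active = inhibition of pump activity above 50%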;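 also: 0% = DMSO and 100% = nicardipine full pump inhibition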
ABCG2 single pt = inhibits human ABCG2 efflux, confirmed at single point | shares compounds with ABCG2 inh | IgMXP3 cells, JC-1 efflux, flow cytometry | inhibition, % at 6.6 µM | actives 6% (n = 270);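 active = inhibition above 50%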;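 also: 0% = DMSO wells and 100% = nicardipine pump inhibitor wells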
IgMXP3 autofluor = counter-screen for ABCG2 inhibitors: compound fluorescence in IgMXP3 cells; shares compounds with ABCG2 inh; compound autofluorescence 488/530 nm, flow; active compounds read high; fluorescence at 6.6 µM; actives 30% (n = 270); AID 1480;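 active = fluorescence in ABCG2-expressing cells above the plate's control-well mean plus 3 SD, cut at about 15 in these data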;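 also: median cell fluorescence with compound minus that of DMSO-treated control cells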
CCRF-Adr fluor = counter-screen for ABCB1 inhibitors: compound fluorescence in CCRF-Adr cells | shares compounds with ABCG2 inh | AID 1483 | compound autofluorescence 488/530 nm, flow cytometry; active compounds read high | actives 30% (n = 270) | fluorescence at 6.6 µM;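 active = fluorescence beyond the plate control mean plus 3 SD, with a fluorescence-to-maximum score over 2, cut at about 25 in these data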
* marks the source's active call; other numbers are inactive results; nt = no result shown; + = active, no number; [ ] = remark or other dose. Only some compounds are listed: those with a hit (about 2.3% of all), similar ones and a draw of the others.

SMILES	ABCB1 block	MEKK2wt PB1 HTS	ABCG2 inh	MEKK2 mut-MEK5	MEKK3 PB1 HTS	ABCB1 confirm	ABCG2 single pt	IgMXP3 autofluor	CCRF-Adr fluor
CCCCN(CC)S(=O)(=O)c1ccc(C(=O)N(CCCN(C)C)c2nc3cc(C)cc(C)c3s2)cc1	2	162*	3	6	145*	nt	nt	nt	nt
O=C(CN1C(=O)NC(CCc2ccccc2)C1=O)NC1CC1 (configuration not stated)	0	96	0	-4	85	nt	nt	nt	nt
Cc1cccc(NC(=O)CCCN2C(=O)C(c3ccccc3)Oc3cccnc32)c1C (configuration not stated)	nt	97	nt	-5	98	nt	nt	nt	nt
CCOc1ccccc1NC(=O)C(OC(=O)c1ccc(N(C)C)cc1)c1ccccc1 (configuration not stated)	5	83	117*	1	104	38	63*	2.2	21
O=C(/C=C/c1ccc(F)cc1)Nc1nc2ccccc2[nH]1	0	112	3	1	208*	nt	nt	nt	nt
Cc1ccc(-c2csc(/C(C#N)=C/Nc3ccc4c(c3)OCCO4)n2)cc1	0	105	-3	0	113	nt	nt	nt	nt
COn1c(-c2ccccc2)nc2c1CCc1c-2no[n+]1[O-]	-1	115	74	8	112	-1	28	0.61	-3
Cc1ccccc1-c1nc(CN2CCC(C(=O)NCCCN3CCOCC3)CC2)c(C)o1	0	130	2	14	102	nt	nt	nt	nt
CN1CCN(C(c2ccc(C(F)(F)F)cc2)c2cc(Cl)c3cccnc3c2O)CC1 (configuration not stated)	nt	130	nt	12	105	nt	nt	nt	nt
CC(C)(C)c1cc(NC(=O)CSc2nnc(NCc3ccccc3)s2)n(-c2ccccc2)n1	1	103	5	10	102	nt	nt	nt	nt
Cc1nc2nc(SCC(=O)N3CCOCC3)nn2c(C)c1Cc1c(F)cccc1Cl	1	2.0*[inhibitor]	0	-15	2.0*[inhibitor]	nt	nt	nt	nt
CC(=O)NS(=O)(=O)c1ccc2c(c1)C(=O)c1cc(S(=O)(=O)NC(C)=O)ccc1-2	nt	-8.0*	nt	-3	98	nt	nt	nt	nt
C=CCNC(=O)/C(C#N)=C/c1ccccc1[N+](=O)[O-]	0	4.0*	36	19	98	nt	nt	nt	nt
O=C(C(=O)N1CCN(c2ccccc2)CC1)c1cn(CC(=O)N2CCCCCC2)c2ccccc12	nt	88	nt	0	97	nt	nt	nt	nt
COc1ccc(OCC(O)CNS(=O)(=O)c2cccs2)cc1 (configuration not stated)	nt	109	nt	5	108	nt	nt	nt	nt
O=C(Nc1cccc(-c2cccc(Cl)c2)c1)C1CCN(Cc2ccon2)CC1	nt	123	nt	17	109	nt	nt	nt	nt
COc1ccccc1N1CC(C(=O)Nc2nnc(SCc3ccccn3)s2)CC1=O (configuration not stated)	0	109	0	9	99	nt	nt	nt	nt
CCCCC(=O)NCc1ccc2c(c1)cc(C)n2C	-3	86	-3	-3	93	nt	nt	nt	nt
CC1C(=O)N2CCCc3cc(NC(=O)CC(C)(C)C)cc1c32 (configuration not stated)	nt	102	nt	0	104	nt	nt	nt	nt
N#CC1=C(N)C2=C(N3CCCCC3)CCCC2C1(C#N)C#N (configuration not stated)	0	104	-1	2	101	nt	nt	nt	nt
CCCCCCCNC(=O)C1(CC2CC(c3ccc(Cl)cc3)=NO2)CCN(C(=O)CCCCCBr)CC1 (configuration not stated)	nt	97	nt	3	96	nt	nt	nt	nt
CCOC(=O)c1cc(-c2ccc(Cl)cc2)nc2onc(C)c12	1	nt	83*	nt	nt	2	37	2.5	9.5
CCOc1ccc(OCc2ccc(C(=O)OCc3ccccn3)o2)cc1	3	nt	87*	nt	nt	0	26	0.46	-2.7
COc1cccc(OC)c1OCCCCCCN1CCN(C)CC1	nt	105	nt	5	103	nt	nt	nt	nt
Cn1c(CC(=O)Nc2ccccc2F)nnc1SCC(=O)Nc1nccs1	nt	105	nt	9	104	nt	nt	nt	nt
SMILES	ABCB1 block	MEKK2wt PB1 HTS	ABCG2 inh	MEKK2 mut-MEK5	MEKK3 PB1 HTS	ABCB1 confirm	ABCG2 single pt	IgMXP3 autofluor	CCRF-Adr fluor
COc1ccc(Oc2nc(C)nc3c2oc2ccccc23)cc1	0	109	1	3	116	nt	nt	nt	nt
CCC(C)c1ccc(NC(=S)NCCn2cc(Br)cn2)cc1 (configuration not stated)	7	96	126*	-3	93	1	34	-1.7	-3.2
Cc1coc2cc3oc(=O)c(CCC(=O)N4CCC(C(=O)O)(c5ccccc5)CC4)c(C)c3cc12	nt	103	nt	5	103	nt	nt	nt	nt
CC(=O)c1cccc(NC(=O)COC(=O)c2ccccc2C)c1	nt	99	nt	1	101	nt	nt	nt	nt
Cc1ccc2c(C)c(C(=O)N(C)C(C)c3ccon3)oc2c1C (configuration not stated)	nt	105	nt	6	101	nt	nt	nt	nt
O=C(NCC1OCCc2ccccc21)c1ccc(NC(=O)c2ccc(Cl)cc2Cl)cc1 (configuration not stated)	95*	131	111*	-18	107	6	43	1.7	-1.3
O=C(O)CN1C(=O)c2ccc(C(=O)c3ccccc3)cc2C1=O	nt	109	nt	6	104	nt	nt	nt	nt
COCCNC(=O)CSc1nc2cc(OC)c(OC)cc2c(=O)n1CCC1=CCCCC1	19	106	88*	4	104	9	46	1.3	-1.4
O=C(NCc1ccc(Cl)cc1)C(=O)NCC1OCCN1S(=O)(=O)c1cccs1 (configuration not stated)	1	105	4	9	111	nt	nt	nt	nt
Brc1ccc2ncnc(NCc3ccco3)c2c1	0	102	3	-3	105	nt	nt	nt	nt
CCOC(=O)c1sc2cc([N+](=O)[O-])cc(SCCO)c2c1N	2	90	82*	-4	93	1	21	1.4	-0.69
O=C(Nc1ccccn1)c1ccc([N+](=O)[O-])cc1Cl	0	113	2	14	103	nt	nt	nt	nt
CCCCN(C)S(=O)(=O)c1ccc(C(=O)N(CCN(C)C)c2nc3ccc(C)cc3s2)cc1	1	nt	0	nt	nt	nt	nt	nt	nt
CCCCN(C)C1=CC2=CC(=C(C#N)C#N)CCC2CC1 (configuration not stated)	+	86	85*	-8	101	164*	49	44*	232*
Cc1ccccc1NC(=O)c1ccc2nc(N3CCOCC3)sc2c1	nt	104	nt	4	102	nt	nt	nt	nt
